From paper PMC8923172 (Antimicrobial Agents and Chemotherapy, 2022)
Marks after values point to notes of the source that are not given here. Residues, ends and D or L forms follow the SMILES beside them.

Columns and labels:
[1] = Single- and multiple-dose i.v. pharmacokinetics in cynomolgus monkeys; type: in vivo, cynomolgus monkeys (Macaca fascicularis); conditions: for Cmax: 1-h i.v. infusion; for Cmax / AUC0-∞ / AUCτ / CL / λz / Vss / MRT: mean (SD); for MRT: MRTinf
[2] = Hematology of cynomolgus monkeys at the end of treatment; type: in vivo; conditions: median (IQR)
In short: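 GLP 10-day study in male and female cynomolgus monkeys (n = 3-5/sex/group) dosed once daily with 0 (placebo), 5, 10 or 15 mg/kg test compound by i.v. infusion over 60 ± 5 min. Hematology, serum chemistry and coagulation were taken at end of treatment and reported as median (IQR). Dose groups were compared by Kruskal-Wallis with Dunn's multiple comparison test.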

[3] = both, cynomolgus monkey, plasma, iv, 15 mg/kg/day

## CC[C@H](C)[C@@H]1NC(=O)[C@@H]2CSSC[C@H](NC(=O)[C@H](CCCNC(=N)N)NC(=O)[C@@H]3CSSC[C@H](NC1=O)C(=O)N[C@@H]([C@@H](C)O)C(=O)N[C@@H](CCCNC(=N)N)C(=O)NCC(=O)N[C@@H](Cc1ccccc1)C(=O)N3)C(=O)N[C@@H](CC(C)C)C(=O)N[C@H]1CSSC[C@H](NC(=O)[C@H](C(C)C)NC(=O)CNC(=O)[C@H](CCCNC(=N)N)NC(=O)[C@H](CCCNC(=N)N)NC1=O)C(=O)N[C@@H](CCCNC(=N)N)C(=O)N2 [RTD-1, Rhesus theta (θ) defensin-1] (HELM PEPTIDE1{G.F.C.R.C.L.C.R.R.G.V.C.R.C.I.C.T.R}$PEPTIDE1,PEPTIDE1,3:R3-16:R3|PEPTIDE1,PEPTIDE1,5:R3-14:R3|PEPTIDE1,PEPTIDE1,7:R3-12:R3|PEPTIDE1,PEPTIDE1,1:R1-18:R2$$$V2.0)
[1]; 0.3 mg/kg Day 1, n=2
  Cmax: 582 (109) ng/mL
  AUC0-∞: 617 (137) ng · h/mL
  AUCτ: 591 (145) ng · h/mL
  CL: 498 (111) mL/h/kg
  λz: 0.523 (0.119) h^−1
[1]; 1 mg/kg Day 1, n=2
  Cmax: 2,560 (820) ng/mL
  AUC0-∞: 3,875 (973) ng · h/mL
  AUCτ: 3,818 (961) ng · h/mL
  CL: 266 (66.9) mL/h/kg
  λz: 0.251 (0.035) h^−1
[1]; 3 mg/kg Day 1, n=2
  AUCτ: 10,334 (2,239) ng · h/mL
  λz: 0.078 (0.017) h^−1
[1]; 5 mg/kg Day 1, n=6
  Cmax: 10,700 (2,455) ng/mL
  AUCτ: 27,160 (4,286) ng · h/mL
  λz: 0.323 (0.016) h^−1
[1]; 5 mg/kg Day 10, n=6
  AUCτ: 38,936 (9,829) ng · h/mL
  CL: 136 (36.5)# mL/h/kg
  λz: 0.157 (0.009)# h^−1
[1]; 5 mg/kg/day
  accumulation: mean AUCτ day 10 vs mean AUC0-∞ day 1: approximately 1.4 fold
[1]; 10 mg/kg Day 1, n=8
  Cmax: 26,675 (8,240) ng/mL
  AUCτ: 76,083 (23,562) ng · h/mL
  CL: 143 (48.2)* mL/h/kg
  λz: 0.192 (0.034)* h^−1
[1]; 10 mg/kg Day 10, n=6
  AUCτ: 117,529 (26,077) ng · h/mL
  CL: 88.5 (18.5)* mL/h/kg
  Vss: 624 (88.2) mL/kg
  λz: 0.120 (0.018)* h^−1
[1]; 10 mg/kg/day
  accumulation: mean AUCτ day 10 vs mean AUC0-∞ day 1: ~1.5 fold
[1]; 15 mg/kg Day 1, n=12
  Cmax: 46,458 (15,247)† ng/mL
  AUCτ: 138,135 (34,942) ng · h/mL
  CL: 114 (25.7) mL/h/kg
  Vss: 629 (176)† mL/kg
  λz: 0.149 (0.019)† h^−1
[1]; 15 mg/kg Day 4, n=2
  AUCτ: 139,595 (2,366) ng · h/mL
  λz: 0.072 (0.020) h^−1
[1]; 15 mg/kg Day 7, n=2
  AUCτ: 154,149 (12,406) ng · h/mL
  λz: 0.071 (0.017) h^−1
[1]; 15 mg/kg Day 10, n=9
  Cmax: 32,233 (13,933)† ng/mL
  AUCτ: 173,315 (67,934) ng · h/mL
  Vss: 1,139 (411)† mL/kg
  λz: 0.078 (0.020)† h^−1
[1]; both, cynomolgus monkey, plasma, iv, 0.3 mg/kg, 0.3 mg/kg Day 1, n=2
  MRT: 1.24 h
[1]; both, cynomolgus monkey, plasma, iv, 1 mg/kg, 1 mg/kg Day 1, n=2
  MRT: 1.82 h
[1]; both, cynomolgus monkey, plasma, iv, 3 mg/kg, 3 mg/kg Day 1, n=2
  MRT: 4.3 h
[1]; both, cynomolgus monkey, plasma, iv, 5 mg/kg, 5 mg/kg Day 1, n=6
  MRT: 2.94 h
[1]; both, cynomolgus monkey, plasma, iv, 5 mg/kg, 5 mg/kg Day 10, n=6
  MRT: 4.84 h
[1]; both, cynomolgus monkey, plasma, iv, 10 mg/kg, 10 mg/kg Day 1, n=8
  MRT: 4.4 h
[1]; both, cynomolgus monkey, plasma, iv, 10 mg/kg, 10 mg/kg Day 10, n=6
  MRT: 7.2 h
[1]; both, cynomolgus monkey, plasma, iv, 15 mg/kg, 15 mg/kg Day 1, n=12
  MRT: 5.48 h
[1]; both, cynomolgus monkey, plasma, iv, 15 mg/kg, 15 mg/kg Day 4, n=2
  MRT: 11.8 h
[1]; both, cynomolgus monkey, plasma, iv, 15 mg/kg, 15 mg/kg Day 7, n=2
  MRT: 12.3 h
[1]; both, cynomolgus monkey, plasma, iv, 15 mg/kg, 15 mg/kg Day 10, n=9
  MRT: 12 h
[1]; [3]
  level at 288 h: 537 ng/mL
  level at 576 h: 12.5 ng/mL
[1]; single dose of 0.3 or 1 mg/kg
  time plasma concentrations detectable post-end of infusion: up to 12 h
[2]; female, 5 mg/kg/day
  Basophils, absolute: 0.05 (0.01) 10^3/mm^3
  Eosinophils, absolute: 0.32 (0.27) 10^3/mm^3
  Hematocrit: 43.80 (3.15) %
  Hemoglobin: 12.90 (0.35) g/dL
  LUC, absolute: 0.11 (0.02) 10^3/mm^3
  Lymphocytes, absolute: 3.40 (1.18) 10^3/mm^3
  MCH: 21.20 (1.10) pg
  MCHC: 29.50 (1.35) g/dL
  MCV: 69.20 (1.70) fL
  Monocytes, absolute: 0.53 (0.21) 10^3/mm^3
  Neutrophils, absolute: 6.43 (2.10) 10^3/mm^3
  Platelets: 576.00 (58.00) 10^3/mm^3
  RBC: 6.05 (0.47) 10^6/mm^3
  RDW: 15.10 (0.50) %
  Reticulocytes, absolute: 53.60 (17.00) 10^9/L
  WBC: 12.70 (2.30) 10^3/mm^3
[2]; female, 10 mg/kg/day
  Basophils, absolute: 0.06 (0.04) 10^3/mm^3
  Eosinophils, absolute: 0.40 (0.06) 10^3/mm^3
  Hematocrit: 38.50 (4.60) %
  Hemoglobin: 10.70 (1.25) g/dL
  LUC, absolute: 0.10 (0.01) 10^3/mm^3
  Lymphocytes, absolute: 4.46 (1.00) 10^3/mm^3
  MCH: 20.20 (1.00) pg
  MCHC: 28.80 (0.70) g/dL
  MCV: 69.70 (4.30) fL
  Monocytes, absolute: 0.66 (0.13) 10^3/mm^3
  Neutrophils, absolute: 5.08 (5.64) 10^3/mm^3
  Platelets: 497.00 (214.50) 10^3/mm^3
  RBC: 5.30 (0.94) 10^6/mm^3
  RDW: 15.10 (0.70) %
  Reticulocytes, absolute: 70.30 (33.40) 10^9/L
  WBC: 10.70 (6.80) 10^3/mm^3
[2]; female, 15 mg/kg/day
  Basophils, absolute: 0.12 (0.01) 10^3/mm^3
  Eosinophils, absolute: 0.34 (0.10) 10^3/mm^3
  Hematocrit: 38.50 (6.90) %
  Hemoglobin: 10.90 (1.70) g/dL
  LUC, absolute: 0.16 (0.06) 10^3/mm^3
  Lymphocytes, absolute: 5.09 (2.32) 10^3/mm^3
  MCH: 19.90 (0.30) pg
  MCHC: 28.80 (1.10) g/dL
  MCV: 68.90 (2.00) fL
  Monocytes, absolute: 0.79 (0.15)^c 10^3/mm^3
  Neutrophils, absolute: 11.31 (5.67) 10^3/mm^3
  Platelets: 513.00 (299.00) 10^3/mm^3
  RBC: 6.04 (1.28) 10^6/mm^3
  RDW: 14.70 (1.80) %
  Reticulocytes, absolute: 83.90 (46.10) 10^9/L
  WBC: 16.10 (5.40) 10^3/mm^3
[2]; male, 5 mg/kg/day
  Basophils, absolute: 0.12 (0.08) 10^3/mm^3
  Eosinophils, absolute: 0.26 (0.12) 10^3/mm^3
  Hematocrit: 43.10 (3.05) %
  Hemoglobin: 12.70 (0.85) g/dL
  LUC, absolute: 0.15 (0.07) 10^3/mm^3
  Lymphocytes, absolute: 6.85 (3.12) 10^3/mm^3
  MCH: 19.80 (0.55) pg
  MCHC: 26.40 (1.55) g/dL
  MCV: 75.10 (2.10) fL
  Monocytes, absolute: 0.74 (0.23) 10^3/mm^3
  Neutrophils, absolute: 4.65 (3.33) 10^3/mm^3
  Platelets: 358.00 (21.50) 10^3/mm^3
  RBC: 6.06 (0.42) 10^6/mm^3
  RDW: 15.40 (1.00) %
  Reticulocytes, absolute: 43.70 (23.20) 10^9/L
  WBC: 14.70 (5.95) 10^3/mm^3
[2]; male, 10 mg/kg/day
  Basophils, absolute: 0.08 (0.04) 10^3/mm^3
  Eosinophils, absolute: 0.20 (0.06) 10^3/mm^3
  Hematocrit: 42.60 (5.20) %
  Hemoglobin: 11.90 (1.30) g/dL
  LUC, absolute: 0.15 (0.01) 10^3/mm^3
  Lymphocytes, absolute: 5.85 (2.85) 10^3/mm^3
  MCH: 20.30 (1.00) pg
  MCHC: 27.90 (0.35) g/dL
  MCV: 72.00 (4.00) fL
  Monocytes, absolute: 0.63 (0.18) 10^3/mm^3
  Neutrophils, absolute: 4.31 (1.38) 10^3/mm^3
  Platelets: 450.00 (114.00) 10^3/mm^3
  RBC: 6.35 (0.58) 10^6/mm^3
  RDW: 17.20 (1.35) %
  Reticulocytes, absolute: 60.00 (71.70) 10^9/L
  WBC: 11.00 (1.75) 10^3/mm^3
[2]; male, 15 mg/kg/day
  Basophils, absolute: 0.11 (0.10) 10^3/mm^3
  Eosinophils, absolute: 0.39 (0.70) 10^3/mm^3
  Hematocrit: 38.40 (2.30) %
  Hemoglobin: 11.10 (0.90) g/dL
  LUC, absolute: 0.17 (0.11)^c 10^3/mm^3
  Lymphocytes, absolute: 4.78 (2.17) 10^3/mm^3
  MCH: 20.20 (0.90) pg
  MCHC: 28.90 (1.20) g/dL
  MCV: 71.20 (3.40) fL
  Monocytes, absolute: 1.10 (0.74) 10^3/mm^3
  Neutrophils, absolute: 7.62 (9.59) 10^3/mm^3
  Platelets: 634.00 (42.00)^d 10^3/mm^3
  RBC: 5.56 (0.40) 10^6/mm^3
  RDW: 14.80 (0.80) %
  Reticulocytes, absolute: 69.10 (47.50) 10^9/L
  WBC: 14.90 (12.80) 10^3/mm^3
